According to ChEMBL document CHEMBL1140052, “Novel insight in structure-activity relationship and bioanalysis of P-glycoprotein targeting highly potent tetrakishydroxymethyl substituted 3,9-diazatetraasteranes” (J Med Chem, 2008):
Calls of active or inactive are those of the source. The calls are words filed in the database; no cut-off is given here.

Tests used:
[1] = system: L5178Y; assay: Inhibition of P-glycoprotein expressed in mouse L5178Y cells measured by rhodamine 123 uptake assessed as fluorescence activity ratio relative to wild type mouse L5178 cells at 1 uM; format: cell-based
Procedure, shortened: (§1)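 Mouse T lymphoma parental L5178 and P-gp-expressing L5178Y cells at 2 × 10^6 cells/mL in serum-free McCoy's 5A medium. Compound added from DMSO stock, 10 min at rt. Rhodamine 123 then added (final 5.2 µM), 20 min at 37 °C. Two PBS washes, 1 × 10^4 cells read by flow cytometry. Ratio = subline/parental fluorescence, each corrected to its untreated control.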

[2] = system: L5178Y; assay: Inhibition of P-glycoprotein expressed in mouse L5178Y cells measured by rhodamine 123 uptake assessed as fluorescence activity ratio relative to wild type mouse L5178 cells at 10 uM; format: cell-based; procedure, shortened: as §1
[3] = species: Homo sapiens; assay: Induction of p-glycoprotein expression in human EPG 85-257 cells after 72 hrs by Western blot analysis; format: functional, cell-based
Procedure, shortened: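 Gastric carcinoma cells seeded at 5 × 10^5 cells/well and cultured 72 h with compound. Cells washed twice, proteins extracted with Triton X-100 and denatured 10 min at 95 °C. Protein quantified by amido black at 630 nm. 20 µg run on SDS-PAGE (4% stacking/6% resolving) and blotted. Probed with C219 (1:100) and peroxidase anti-mouse IgG (1:10000), chemiluminescence read-out. Anti-actin (1:50000) as loading control.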

Row | Structure (SMILES) | Ratio [1] | Ratio [2] | Activity [3]
1 | COc1ccc(CN2C3[C@]4(CO)C5N(Cc6ccc(OC)cc6)C6[C@](CO)(C2[C@@]6(CO)[C@@H](c2ccccc2)[C@@]35CO)[C@H]4c2ccccc2)cc1 | 3.5 | 13 | –
2 | COc1ccc(CCN(C)CCCC(C#N)(c2ccc(OC)c(OC)c2)C(C)C)cc1OC (configuration not stated) | 2.1 | 4.1 | –
3 | OC[C@]12C3N(Cc4ccc(OCc5ccccc5)cc4)C4[C@](CO)(C5N(Cc6ccc(OCc7ccccc7)cc6)C1[C@]3(CO)[C@H](c1ccccc1)[C@@]45CO)[C@H]2c1ccccc1 | 2.3 | 28 | –
4 | OC[C@]12C3N(Cc4ccccc4)C4[C@](CO)(C5N(Cc6ccccc6)C1[C@]3(CO)[C@H](c1cccc(OCc3ccccc3)c1)[C@@]45CO)[C@H]2c1cccc(OCc2ccccc2)c1 | 65 | 125 | –
5 | COc1ccc([C@H]2[C@@]3(CO)C4N(Cc5ccccc5)C5[C@]2(CO)C2N(Cc6ccccc6)C3[C@]4(CO)[C@H](c3ccc(OC)cc3)[C@@]52CO)cc1 | 4.3 | 57 | inactive
6 | OC[C@]12C3N(Cc4ccccc4)C4[C@](CO)(C5N(Cc6ccccc6)C1[C@]3(CO)[C@H](c1ccc(OCc3ccccc3)cc1)[C@@]45CO)[C@H]2c1ccc(OCc2ccccc2)cc1 | 3.3 | 47 | –
7 | OC[C@]12C3N(Cc4cccc(OCc5ccccc5)c4)C4[C@](CO)(C5N(Cc6cccc(OCc7ccccc7)c6)C1[C@]3(CO)[C@@H](c1ccccc1)[C@@]45CO)[C@@H]2c1ccccc1 | 117 | 205 | –
8 | OC[C@]12C3N(Cc4ccccc4)C4[C@](CO)(C5N(Cc6ccccc6)C1[C@]3(CO)[C@@H](c1ccccc1)[C@@]45CO)[C@@H]2c1ccccc1 | 4.1 | 29 | –
